Assay results taken from ChEMBL document CHEMBL3244330, “Structure--activity relationships of n-substituted dopamine and 2-amino-6,7-dihydroxy-1,2,3,4-tetrahydronaphthalene analogues: behavioral effects in lesioned and reserpinized mice” (J Med Chem, 1979).

Experiments:
Mus musculus [1] = test: Postural effect on caudectomized Swiss albino mouse assessed as time duration of asymmetric posture at 58.4 mg/kg, ip; type: functional; conditions: route intraperitoneal
Summary of the method: (§1)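 Male Swiss albino Hale-Stoner mice with right caudectomy by suction, used if responsive to apomorphine 4 weeks post-lesion. Compound in 0.9% saline given ip, maximum 0.348 mmol/kg. 18 mice per compound in random groups of six, retested after 5–6 day intervals. Onset latency and duration of asymmetric posture recorded; mean ± SE from six animals.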

Mus musculus [2] = test: Postural effect on caudectomized Swiss albino mouse assessed as latency to onset time of asymmetric postural effect at 58.4 mg/kg, ip; type: functional; conditions: route intraperitoneal; summary of the method: as §1
Mus musculus [3] = test: Reversal of reserpine-induced catalepsy in ip dosed Swiss albino (CD1) mouse; type: functional
Summary of the method: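 Male Swiss albino CD1 mice, 5 weeks old, got reserpine 5 mg/kg ip, then α-MTM 250 mg/kg ip 17 h later, then the test drug ip 4 h after that. Catalepsy was scored by the rubber-stopper test (time to step off the stopper). At least four doses were used, with ≥8 mice per dose. ED50 was taken from a log-probit plot of percent responders against dose.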

Mus musculus [4] = test: Postural effect on caudectomized Swiss albino mouse assessed as latency to onset time of asymmetric postural effect at 29.2 mg/kg, ip; type: functional; conditions: route intraperitoneal; summary of the method: as §1
Mus musculus [5] = test: Postural effect on caudectomized Swiss albino mouse assessed as time duration of asymmetric posture at 29.2 mg/kg, ip; type: functional; conditions: route intraperitoneal; summary of the method: as §1
Mus musculus [6] = test: Postural effect on caudectomized Swiss albino mouse assessed as latency to onset time of asymmetric postural effect at 25.4 mg/kg, ip; type: functional; conditions: route intraperitoneal
Summary of the method: (§2)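 Male Swiss albino Hale-Stoner mice with a right caudectomy made by suction. A lesion was accepted if the mouse responded to apomorphine 4 weeks after surgery. Compounds were dissolved in 0.9% saline and injected ip at random into groups of six, with a maximum dose of 0.348 mmol/kg. 18 mice were used per compound, and mice were retested after 5–6 day intervals. Onset and duration of the asymmetric posture are reported as mean ± SE from six animals.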

Mus musculus [7] = test: Postural effect on caudectomized Swiss albino mouse assessed as time duration of asymmetric posture at 25.4 mg/kg, ip; type: functional; conditions: route intraperitoneal; summary of the method: as §2
Mus musculus [8] = test: Postural effect on caudectomized Swiss albino mouse assessed as latency to onset time of asymmetric postural effect at 50.8 mg/kg, ip; type: functional; conditions: route intraperitoneal; summary of the method: as §2
Mus musculus [9] = test: Postural effect on caudectomized Swiss albino mouse assessed as time duration of asymmetric posture at 50.8 mg/kg, ip; type: functional; conditions: route intraperitoneal
Summary of the method: (§3)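 Male Swiss albino Hale-Stoner mice given a right caudectomy by suction. The lesion counted as successful if the mice reacted to apomorphine 4 weeks later. Drug was given ip in 0.9% saline, up to 0.348 mmol/kg, to randomised groups of six, with 5-6 days before reuse. Onset and duration of asymmetric posture are reported as mean ± SE from six animals.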

Mus musculus [10] = test: Postural effect on caudectomized Swiss albino mouse assessed as time duration of asymmetric posture at 29.8 mg/kg, ip; type: functional; conditions: route intraperitoneal; summary of the method: as §2
Mus musculus [11] = test: Toxicity in caudectomized Swiss albino mouse at 44.6 mg/kg, ip; type: organism-based; set-up: dose 44.6 mg/kg, route intraperitoneal; conditions: in vivo
Mus musculus [12] = test: Postural effect on caudectomized Swiss albino mouse assessed as latency to onset time of asymmetric postural effect at 29.8 mg/kg, ip; type: functional; conditions: route intraperitoneal; summary of the method: as §2
Mus musculus [13] = test: Postural effect on caudectomized Swiss albino mouse assessed as time duration of asymmetric posture at 71.5 mg/kg, ip; type: functional; conditions: route intraperitoneal; summary of the method: as §3
Mus musculus [14] = test: Postural effect on caudectomized Swiss albino mouse assessed as latency to onset time of asymmetric postural effect at 23.8 mg/kg, ip; type: functional; conditions: route intraperitoneal; summary of the method: as §2
Mus musculus [15] = test: Postural effect on caudectomized Swiss albino mouse assessed as time duration of asymmetric posture at 23.8 mg/kg, ip; type: functional; conditions: route intraperitoneal; summary of the method: as §2
Mus musculus [16] = test: Postural effect on caudectomized Swiss albino mouse assessed as latency to onset time of asymmetric postural effect at 47.6 mg/kg, ip; type: functional; conditions: route intraperitoneal; summary of the method: as §2
Mus musculus [17] = test: Postural effect on caudectomized Swiss albino mouse assessed as time duration of asymmetric posture at 47.6 mg/kg, ip; type: functional; conditions: route intraperitoneal; summary of the method: as §2
Mus musculus [18] = test: Postural effect on caudectomized Swiss albino mouse assessed as latency to onset time of asymmetric postural effect at 71.5 mg/kg, ip; type: functional; conditions: route intraperitoneal; summary of the method: as §2
Mus musculus [19] = test: Postural effect on caudectomized Swiss albino mouse assessed as time duration of asymmetric posture at 27.3 mg/kg, ip; type: functional; conditions: route intraperitoneal; summary of the method: as §2
Mus musculus [20] = test: Postural effect on caudectomized Swiss albino mouse assessed as latency to onset time of asymmetric postural effect at 41 mg/kg, ip; type: functional; conditions: route intraperitoneal; summary of the method: as §2
Mus musculus [21] = test: Postural effect on caudectomized Swiss albino mouse assessed as time duration of asymmetric posture at 41 mg/kg, ip; type: functional; conditions: route intraperitoneal; summary of the method: as §2
Mus musculus [22] = test: Ratio of apomorphine ED50 to compound ED50 for reversal of reserpine-induced catalepsy in ip dosed Swiss albino (CD1) mouse; type: functional
Mus musculus [23] = test: Postural effect on caudectomized Swiss albino mouse assessed as latency to onset time of asymmetric postural effect at 27.3 mg/kg, ip; type: functional; conditions: route intraperitoneal; summary of the method: as §2
Mus musculus [24] = test: Toxicity in caudectomized Swiss albino mouse at 54.6 mg/kg, ip; type: organism-based; set-up: dose 54.6 mg/kg, route intraperitoneal; conditions: in vivo

Compound: CCCN(CCc1ccccc1)CCc1ccc(O)c(O)c1.Cl
- Time (Mus musculus [1]): 47.4 min
- Time (Mus musculus [2]): 3.2 min
- ED50 (Mus musculus [3]): 7.4 mg/kg
- Time (Mus musculus [4]): 4.4 min
- Time (Mus musculus [5]): 19.8 min

Compound: CCCN(CCc1ccc(O)c(O)c1)CC(C)C.Cl
- ED50 (Mus musculus [3]): 7.4 mg/kg
- Time (Mus musculus [6]): 2.8 min
- Time (Mus musculus [7]): 18 min
- Time (Mus musculus [8]): 2.6 min
- Time (Mus musculus [9]): 39 min

Compound: CCCN(CCc1ccc(O)c(O)c1)CCC1CCCCC1.Cl
- ED50 (Mus musculus [3]): 18 mg/kg
- Time (Mus musculus [10]): 14.1 min
- Activity (Mus musculus [11]): Toxic
- Time (Mus musculus [12]): 4.2 min

Compound: CCCCN(CC)CCc1ccc(O)c(O)c1.Cl
- Time (Mus musculus [13]): 19.4 min
- Time (Mus musculus [14]): 2.1 min
- ED50 (Mus musculus [3]): 34 mg/kg
- Time (Mus musculus [15]): 4.2 min
- Time (Mus musculus [16]): 2.3 min
- Time (Mus musculus [17]): 2.5 min
- Time (Mus musculus [18]): 5 min

Compound: Br.CCCCN(CCC)C1CCc2cc(O)c(O)cc2C1 (stereo not drawn)
- Time (Mus musculus [19]): 17 min
- ED50 (Mus musculus [3]): 1.3 mg/kg
- Time (Mus musculus [20]): 2 min
- Time (Mus musculus [21]): 31.5 min
- Ratio ED50 (Mus musculus [22]): 10
- Time (Mus musculus [23]): 2.8 min
- Activity (Mus musculus [24]): Toxic
